# Experimental data gathered from unrelated publications.
# Each line is one published result; the experiments were not run side by side.
# Effect on: metabolic stability
SMILES,species,sample,concentration,time,pH,quantity,result
Cc1cc(C)nc(Nc2ncc(C(=O)NCCc3c(C)[nH]c4ccccc34)cn2)c1,mouse,liver microsomes,1 µM,,,microsomal CLint,148 µL/min/mg
NC(=O)[C@@H]1CC(F)(F)CN1C(=O)c1ccc(N2CC(F)(F)C2)c(OCC2CC2)n1,mouse,hepatocytes,,,,hepatocyte CLint,59 µL/min/10⁶ cells
Cc1ncc2n1-c1ccc(Cl)cc1C(c1ccccc1F)=NC2,male CD-1 mouse,liver microsomes,1 µM,,,microsomal CLint,> 250 µL/min/mg
Cc1ccc(F)c2cc(C(=O)N[C@@H]3CCC[C@H](N4CC[C@H](N(C)S(C)(=O)=O)C4)C3)[nH]c12,mouse,hepatocytes,0.5 µM,1 h,,scaled CLint,721 mL/min/kg
Cc1nc([C@@](C)(CC2CC2)NC(=O)c2cc(OCC(F)(F)F)c(C3CC3)cn2)no1,mouse,hepatocytes,,,,hepatocyte CLint,27 µL/min/10⁶ cells
Cc1cc(Cl)c(Cl)cc1NC(=O)c1ccc(N2CCNCC2)c(C#N)c1,CD-1 mouse,liver microsomes,1 µM,1 h,pH 7.4,scaled CLint,29 mL/min/kg
Cc1nc2c(=O)n(C)c(=O)nc-2n(C)n1,mouse,liver microsomes,,,,microsomal CLint,< 7.4 µL/min/mg
C[C@H]1COCCN1c1nc(NCc2cccnc2C(F)(F)F)c2cccnc2n1,mouse,hepatocytes,,,,hepatocyte CLint,8.9 µL/min/10⁶ cells
